# Hits are enriched below; roughly 10% of the tested compounds scored in any of these assays.
# WT yeast gro inh – growth inhibition of WT yeast, mitochondrial fusion screen. mitochondrial fusion phenotypic screen, WT strain. inhibition, % at 10 µM. hit rate 2.1% among 190,000. AID 1362; in the data active = inhibition above about 58%; tested in S. cerevisiae
# PMI act hi M6P – PMI (human) activation, high substrate; activation factor at 20 µM; hit rate 0.34% among 190,000; coupled PMI enzyme assay, resazurin fluorescence, 20 min; stronger effect = higher value; 1 = untreated enzyme, 0 = substrate-free blank;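 active = activation factor of 2 or more at 20 µM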
# Target sequence (P34949 whole entry, looked up): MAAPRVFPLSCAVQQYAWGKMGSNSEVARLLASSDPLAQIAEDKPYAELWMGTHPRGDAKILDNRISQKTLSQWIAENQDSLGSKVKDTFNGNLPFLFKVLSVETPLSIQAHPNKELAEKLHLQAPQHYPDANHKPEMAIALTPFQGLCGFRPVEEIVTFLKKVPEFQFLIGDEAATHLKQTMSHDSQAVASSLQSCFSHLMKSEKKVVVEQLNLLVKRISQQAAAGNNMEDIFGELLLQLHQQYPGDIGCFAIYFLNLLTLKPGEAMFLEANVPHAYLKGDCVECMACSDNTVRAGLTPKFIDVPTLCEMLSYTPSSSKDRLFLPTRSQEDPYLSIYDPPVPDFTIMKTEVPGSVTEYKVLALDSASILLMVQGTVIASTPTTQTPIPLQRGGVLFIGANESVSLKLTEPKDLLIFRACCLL
#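 Test system: human PMI in coupled enzyme assay; Input: PMI at 15 ng/mL final; Medium: HEPES buffer, pH 7.4; Schedule: 20 min incubation at room temperature; Technique: resorufin fluorescence at Ex 544/Em 590 nm; Compound: 20 µM single dose; Probe or stimulus: Near-saturating mannose-6-phosphate, 1.0 mM.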
# Lmaj promast – Leishmania major promastigote growth inhibition | Leishmania major promastigotes, resazurin fluorescence viability | inhibition, % at 10 µM | hit rate 9% among 200,000 | AID 1063; in the data active = inhibition above about 50%;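 note: promastigotes grown with compound for 44 hours at 28 °C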
# Diaphorase act – activates diaphorase or chemically reduces, flagging diaphorase assay artifacts; Diaphorase/resazurin coupled assay, resorufin fluorescence, 16 min; stronger effect = higher value; 1 = vehicle wells, 0 = NADH-free wells; activation factor at 20 µM; hit rate 0.005% among 190,000; AID 1229;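 active = diaphorase activity raised at least twofold by the compound at 20 µM; inactive = activation factor below 2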
#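 Assay system: bacterial diaphorase enzyme (C. kluyveri) / Input: enzyme 0.07 U/mL final / Medium: 50 mM HEPES pH 7.4 with 4.542 mM MgCl2, 0.005% Tween 20 / Doses: single compound dose of 20 µM, 1% DMSO final / Incubation: 16 min enzyme reaction, ambient temperature / Signal: fluorescence, excitation 544 nm and emission 590 nm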
# PMI activator – activators of human phosphomannose isomerase. P34949. purified human PMI, coupled resazurin fluorescence, 20 min; stronger effect = higher value; 1 = vehicle control, 0 substrate-free wells. activation factor at 20 µM. hit rate 0.005% among 190,000. AID 1214;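 active = activation factor of 2 or more at 20 µM, relative to plate controls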
# Lmaj promast 1uM – inhibitors of Leishmania major promastigote growth, repeat at 1 uM. shares compounds with Lmaj promast. L. major promastigote growth, resazurin fluorescence, 48 h. inhibition, % at 1 µM. hit rate 13% among 1,100. AID 1258;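 active = inhibition above about 50% in both repeat tests, limit read from the data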
# An asterisk follows results filed as active; . = no result shown.
SMILES,WT yeast gro inh,PMI act hi M6P,Lmaj promast,Diaphorase act,PMI activator,Lmaj promast 1uM
CNC(=O)NC1CCCc2ccccc21 (stereo not given),23,1,-3,0.8,1,.
CC1=NNC(=O)C1CCC(=O)N/N=C/C(Br)=C/c1ccccc1 (stereo not given),3,1.4,-5,1,1.1,.
CCOc1nc(-c2ccc(Cl)cc2)nc2ccccc12,2,1,-1,1,1,.
CCNC(=S)N(Cc1ccc2c(c1)OCO2)C1CC(=O)N(c2ccc(F)cc2)C1=O (stereo not given),-2,0.9,6,0.9,0.9,.
CCSC1=NCCN1C(=O)C(C)(C)Oc1ccc(Cl)cc1,27,1,65*,0.9,1,3
CC(C)CCN=Cc1c(O)n(-c2ccccc2)c(=O)c2ccccc12,-3,0.9,21,0.9,1,.
CN1CCC(C2(O)c3ccccc3CSc3sccc32)CC1 (stereo not given),-22,0.9,67*,0.9,0.9,-7
COc1cccc(CNCCO)c1OCc1ccccc1Cl,-3,1,16,0.9,0.7,.
COc1ccc(CC(=O)OC(C)CN2CCCC2)cc1 (stereo not given),-11,1.1,100*,0.9,1,-11
COC(=O)C1CC(=O)c2sccc2C1 (stereo not given),-12,1,-7,0.9,1.1,.
C=CCSC(=C(C#N)C#N)c1cc2c([nH]1)CCCC2,35,0.9,100*,0.9,0.9,30
Cc1nn(-c2cccc(C(F)(F)F)c2)c(Cl)c1/C=N/Nc1cccc(C(=O)O)c1,55,2.5*,90*,0.7,1.6,-8
COc1ccc(S(=O)(=O)N2CC(O)CC2C(=O)OCc2nc3sc(C)c(C)c3c(=O)[nH]2)cc1 (stereo not given),-13,1,-7,0.9,1,.
CCOC(=O)N=Nc1c2ccccc2c2nc3no[nH]c3nc12,96*,0.6,101*,0.8,1.1,100*
Cc1ccc(-c2cc3cccc[n+]3cc2-c2ccc(C)cc2)cc1,57,1,100*,1,1,91*
CCOC(=O)c1ccc2ncc(C(=O)OCC)c(NCc3ccco3)c2c1,-6,0.8,57*,0.8,0.9,2
COCC(=O)NC1CCN(CC(=O)Nc2ccccc2[N+](=O)[O-])CC1,-6,1,-2,1,1,.
Cc1ccc2nc3cc([N+](=O)[O-])cc([N+](=O)[O-])c3cc2c1,27,1.3,101*,0.9,1.4,100*
COc1cc(C2C(C#N)=C(N)N(c3ccc(F)cc3)C3=C2S(=O)(=O)CC3)ccc1O (stereo not given),8,0.5,0,0.8,0.9,.
Cc1ccc(CNc2ccc(N3CCOCC3)cc2)s1,-11,1,81*,1,0.9,-7
Clc1ccc(Cn2c(-c3cccnc3Cl)nc3ccccc32)cc1,8,0.9,46,0.9,0.9,.
CCOc1ccccc1N(C(=O)Nc1cccc(Cl)c1)C1=NC(C)CS1 (stereo not given),19,0.9,81*,0.8,0.9,7
CC1=CC2(O)OCCN(CCO)C2=CC1=O (stereo not given),-10,0.4,99*,0.9,0.9,-10
CN(c1ccccc1)c1ccc(/C=C(\C#N)c2nnc3n2CCCCC3)cc1[N+](=O)[O-],-10,1.3,56*,1.1,1.1,14
Cc1cc(C)c(NC(=S)NC(NC(=O)c2ccccc2)C(Cl)(Cl)Cl)c(C)c1 (stereo not given),22,1.1,7,0.9,0.9,.
O=S(=O)(NC(=NCCc1ccc(Cl)cc1)c1ccccc1Cl)c1cccs1,5,0.8,100*,0.7,0.8,-5
Cc1cc2nc3c(nc2cc1C)C1(C(=O)N(C)C)CCC3(C)C1(C)C (stereo not given),7,1.1,94*,1,1.1,-11
C(=N\Nc1nc(N2CCCC2)nc(N2CCCC2)n1)/c1cccnc1,-5,1,-2,1.1,1.1,.
O=C(N/N=C\c1ccc(F)cc1)c1csnn1,-9,1,-1,0.9,0.9,.
